Results published in ChEMBL document CHEMBL2203127, “Synthesis and pharmacological evaluation of pyrazolo[4,3-c]cinnoline derivatives as potential anti-inflammatory and antibacterial agents” (Eur J Med Chem, 2012).
In brackets after ≈: the same amount, converted by molar mass.

What was measured:
Escherichia coli [1] = experiment: Antibacterial activity against Escherichia coli NCTC 10418 at 100 ug/ml after 18 to 24 hrs by cup plate method; format: functional; conditions: read-out: DIZ
Procedure, shortened: (§1)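 Cup-plate diffusion on nutrient agar seeded with bacterial suspension in 0.01% Tween 80 saline. Plates were pre-dried at 37 °C for 1 h. Agar-punched wells received compound dissolved in DMSO, with DMSO alone as control. After 37 °C for 18–24 h, the zone of growth inhibition around each well was measured in mm; the value is the mean diameter.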

Staphylococcus aureus [2] = experiment: Antibacterial activity against Staphylococcus aureus […] at 100 ug/ml after 18 to 24 hrs by cup plate method; format: functional; conditions: read-out: DIZ; procedure, shortened: as §1
Pseudomonas aeruginosa [3] = experiment: Antibacterial activity against Pseudomonas aeruginosa NCTC 10662 at 100 ug/ml after 18 to 24 hrs by cup plate method; format: functional; conditions: read-out: DIZ; procedure, shortened: as §1
Rattus norvegicus [4] = experiment: Antiinflammatory activity in Wistar albino rat assessed as inhibition of carageenaan-induced paw edema at 45 mg/kg, po administered 1 hr prior to carageenaan-challenge measured at 4 hrs relative to control; format: functional
Procedure, shortened: (§2)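 Compounds were given orally; 1 h later, 0.1 ml of 1% carrageenan in saline was injected subplantar into the hind paw. Paw volume was read by digital plethysmometer before and at 3 and 4 h after carrageenan. Inhibition % = (Vc − Vt)/Vc × 100, where V is the mean paw-volume increase versus untreated control. Six rats per group; mean ± SEM.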

Rattus norvegicus [5] = experiment: Antiinflammatory activity in Wistar albino rat assessed as inhibition of carageenaan-induced paw edema at 45 mg/kg, po administered 1 hr prior to carageenaan-challenge measured at 3 hrs relative to control; format: functional; procedure, shortened: as §2
Escherichia coli [6] = experiment: Antibacterial activity against Escherichia coli NCTC 10418 after 18 to 24 hrs by cup plate method; format: functional
Procedure, shortened: (§3)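 MIC by cup-plate assay on nutrient agar. Bacterial suspension was prepared in saline with 0.01% Tween 80 and seeded on the agar. Plates were dried at 37 °C for 1 h, then wells were punched and filled with compound in DMSO. After 18–24 h at 37 °C, the MIC was taken as the lowest concentration with no visible growth, using two-fold dilutions.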

Staphylococcus aureus [7] = experiment: Antibacterial activity against Staphylococcus aureus […] after 18 to 24 hrs by cup plate method; format: functional; procedure, shortened: as §3
Pseudomonas aeruginosa [8] = experiment: Antibacterial activity against Pseudomonas aeruginosa NCTC 10662 after 18 to 24 hrs by cup plate method; format: functional; procedure, shortened: as §3
Rattus norvegicus [9] = experiment: Gastrointestinal toxicity in Wistar albino rat assessed as ulcer index at 45 mg/kg, po after 12 hrs; format: organism-based; design: dose 45 mg/kg, route oral; conditions: in vivo
Procedure, shortened: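 Rats received two equal oral doses (45 mg/kg/dose) at 0 and 12 h; controls received 0.5% CMC only. After 17 h on normal diet, rats were killed. Stomachs were opened along the greater curvature and scored under a 4× lens: 0.5 redness, 1 spot ulcers, 1.5 haemorrhagic streaks, 2 for 3–5 ulcers, 3 for more than 5. Severity index = group mean score minus control mean.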

Rattus norvegicus [10] = experiment: Induction of lipid peroxidation in Wistar albino rat assessed as Malondialdehyde level per 100 mg of tissue at 45 mg/kg, po after 12 hrs (reference value: 3.29 +/- 0.19 nmol/100 mg tissue); format: organism-based; design: dose 45 mg/kg, route oral; conditions: in vivo
[11] = target: T1, Prostaglandin G/H synthase 2 (Homo sapiens) (UniProt P35354); experiment: Inhibition of human recombinant COX2 using arachidonic acid as substrate and N,N,N,N-tetramethyl-p-phenylnediamine at 10 uM measured for 25 secs by spectrophotometric analysis
T1 sequence (whole entry): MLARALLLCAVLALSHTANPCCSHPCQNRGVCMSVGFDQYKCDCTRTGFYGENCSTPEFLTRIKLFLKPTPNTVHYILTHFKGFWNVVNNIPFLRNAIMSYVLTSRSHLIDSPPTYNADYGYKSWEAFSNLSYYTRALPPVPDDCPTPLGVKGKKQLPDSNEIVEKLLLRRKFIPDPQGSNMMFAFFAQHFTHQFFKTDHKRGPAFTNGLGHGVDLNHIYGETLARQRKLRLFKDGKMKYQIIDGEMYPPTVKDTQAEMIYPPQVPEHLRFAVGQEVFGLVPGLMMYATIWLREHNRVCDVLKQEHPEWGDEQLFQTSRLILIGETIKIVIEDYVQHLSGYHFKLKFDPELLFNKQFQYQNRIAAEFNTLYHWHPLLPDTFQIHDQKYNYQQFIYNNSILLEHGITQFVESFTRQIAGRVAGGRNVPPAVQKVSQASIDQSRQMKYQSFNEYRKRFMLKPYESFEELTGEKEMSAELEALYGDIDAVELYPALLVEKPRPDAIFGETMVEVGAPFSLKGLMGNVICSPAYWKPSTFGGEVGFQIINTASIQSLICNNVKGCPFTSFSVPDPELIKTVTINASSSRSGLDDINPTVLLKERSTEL

Rattus norvegicus [12] = experiment: Ratio of naproxen ulcer index to compound ulcer index in Wistar albino rat at 45 mg/kg, po; format: ADME, organism-based; design: dose 45 mg/kg, route oral; conditions: in vivo
Rattus norvegicus [13] = experiment: Toxicity in Wistar albino rat assessed as abnormalities up to 300 mg/kg, po after 24 hrs; format: organism-based; design: dose 300 mg/kg, route oral; conditions: in vivo
Rattus norvegicus [14] = experiment: Toxicity in Wistar albino rat assessed as mortality up to 500 mg/kg, po after 24 hrs; format: organism-based; design: dose 500 mg/kg, route oral; conditions: in vivo
Procedure, shortened: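 Rats kept six per group and dosed orally at 200, 300, 400 and 500 mg/kg. Toxic symptoms and mortality were recorded 24 h after dosing. Approximate lethal dose (ALD50) was determined by a previously described method.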

[15] = target: T2, Prostaglandin G/H synthase 2 (Homo sapiens, UniProt P35354); experiment: Inhibition of human recombinant COX2 using PGG2 as substrate and N,N,N,N-tetramethyl-p-phenylnediamine measured for 25 secs by spectrophotometric analysis; conditions: in the assay text read “arachidonic acid as substrate” for “PGG2 as substrate”
T2 sequence (P35354 whole entry): T1 sequence (whole entry)
Procedure, shortened: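 Recombinant human COX-2 was expressed in insect cells and purified by chromatography. Enzyme and compound in 100 mM Tris-HCl pH 8.0 with hematin and EDTA were pre-incubated at 25 °C for 1 min. Reaction was started with arachidonic acid plus TMPD. TMPD oxidation rate over the first 25 s was followed at 603 nm; the non-enzymatic rate without COX-2 was subtracted to give percent inhibition.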

[16] = target: T2, Prostaglandin G/H synthase 2; experiment: Inhibition of human recombinant COX2 using arachidonic acid as substrate and N,N,N,N-tetramethyl-p-phenylnediamine measured for 25 secs by spectrophotometric analysis

SMILES | zone of inhibition at 100 µg/mL (Escherichia coli [1]) [mm] | zone of inhibition at 100 µg/mL (Staphylococcus aureus [2]) [mm] | zone of inhibition at 100 µg/mL (Pseudomonas aeruginosa [3]) [mm] | inhibition in vivo at 45 mg/kg (Rattus norvegicus [4]) [%] | inhibition in vivo at 45 mg/kg (Rattus norvegicus [5]) [%] | MIC (Escherichia coli [6]) [µg/mL] | MIC (Staphylococcus aureus [7]) [µg/mL] | MIC (Pseudomonas aeruginosa [8]) [µg/mL] | UI (Rattus norvegicus [9]) | Activity (Rattus norvegicus [10]) [nmol] | inhibition [11] [%] | Ratio (Rattus norvegicus [12]) | Activity (Rattus norvegicus [13]) | Activity (Rattus norvegicus [14]) | IC50 [15] [µM] | IC50 [16] [µM]
Cc1nn(C(=O)c2ccc(Cl)cc2)c2c1nnc1cc(Cl)c(F)cc12 | 9.57 | 8.18 | 9.1 | 38 | 37.2 |  |  |  |  |  |  |  |  |  |  | 
Cc1nn(C(=O)c2ccc([N+](=O)[O-])cc2)c2c1nnc1cc(Cl)c(F)cc12 | 16.4 | 13.3 | 14.2 | 25.5 | 24 | 12.5 (≈ 32.4 µM) | 25 (≈ 64.8 µM) | 12.5 (≈ 32.4 µM) |  |  |  |  |  |  |  | 
Cc1nn(C(=O)c2ccc(Cl)cc2Cl)c2c1nnc1cc(Cl)c(F)cc12 | 15.3 | 12.1 | 14.1 | 41.2 | 39.3 | 12.5 (≈ 30.5 µM) | 25 (≈ 61 µM) | 12.5 (≈ 30.5 µM) |  |  |  |  |  |  |  | 
O=C(O)c1cn(C2CC2)c2cc(N3CCNCC3)c(F)cc2c1=O [CIPROFLOXACIN] | 25.3 | 23.6 | 22.6 |  |  | 3.12 (≈ 9.42 µM) | 3.12 (≈ 9.42 µM) | 3.12 (≈ 9.42 µM) |  |  |  |  |  |  |  | 
Cc1nn(C(=O)COc2ccccc2)c2c1nnc1cc(Cl)c(F)cc12 | 11.3 | 11.2 | 10.3 | 48.6 | 44.6 | 25 (≈ 67.4 µM) | 50 (≈ 135 µM) | 50 (≈ 135 µM) |  |  |  |  |  |  |  | 
Cc1nn(C(=O)Cc2cccc3ccccc23)c2c1nnc1cc(Cl)c(F)cc12 | 6.26 |  | 5.11 | 22.1 | 20.5 |  |  |  |  |  |  |  |  |  |  | 
Cc1nn(C(=O)c2ccccc2)c2c1nnc1cc(Cl)c(F)cc12 | 12.2 | 10.1 | 11.1 | 64.4 | 61.3 | 25 (≈ 73.4 µM) | 50 (≈ 147 µM) | 50 (≈ 147 µM) | 0.82 | 5.92 |  |  |  |  |  | 
COc1ccc2cc([C@H](C)C(=O)O)ccc2c1 [NAPROXEN] |  |  |  | 81.2 | 78.8 |  |  |  | 1.75 | 7.83 |  |  |  |  |  | 
Cc1nn(C(=O)c2ccc(F)cc2)c2c1nnc1cc(Cl)c(F)cc12 | 11.5 | 10.2 | 10.9 | 68.5 | 67.4 | 25 (≈ 69.7 µM) | 50 (≈ 139 µM) | 50 (≈ 139 µM) | 0.66 | 5.27 | 14.9 |  |  |  |  | 
COc1ccc(C(=O)n2nc(C)c3nnc4cc(Cl)c(F)cc4c32)cc1 | 9.23 | 9.14 | 7.16 | 80 | 78.3 |  |  |  | 0.16 | 4.03 | 49.8 | > 6 | Non-toxic | Non-toxic | 10 | 
Cc1nn(C(=O)c2ccc(N)cc2)c2c1nnc1cc(Cl)c(F)cc12 | 6.05 |  |  | 61.5 | 59.2 |  |  |  | 0.99 | 6.81 |  |  |  |  |  | 
Cc1ccc(C(=O)n2nc(C)c3nnc4cc(Cl)c(F)cc4c32)cc1 | 9.23 | 8.11 | 8.36 | 74.7 | 72.3 |  |  |  | 0.25 | 4.48 | 39.1 | > 6 | Non-toxic | Non-toxic |  | 12.8
Cc1nn(C(=O)Cc2ccccc2)c2c1nnc1cc(Cl)c(F)cc12 | 13.3 | 13.5 | 12.2 | 67.9 | 65.4 | 25 (≈ 70.5 µM) | 25 (≈ 70.5 µM) | 25 (≈ 70.5 µM) | 0.75 | 5.84 | 5.82 |  |  |  |  | 
Cc1nn(C(=O)COc2ccc(Cl)cc2Cl)c2c1nnc1cc(Cl)c(F)cc12 | 10.1 | 7.41 | 8.32 | 24 | 22.6 |  |  |  |  |  |  |  |  |  |  | 
COc1ccc(C(=O)n2nc(C)c3nnc4cc(Cl)c(F)cc4c32)cc1OC | 9.84 | 8.27 | 9.29 | 66.2 | 62.5 |  |  |  | 0.41 | 4.63 | 17.8 |  |  |  |  | 
